Legend:
[1] = Bioavailability as maximal plasma concentration in dogs; type: ADME, organism-based, Canis lupus familiaris; details: dog
Summary of the method: (§1)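 Dogs received an oral dose of 10 mg/kg. Cmax is the observed peak plasma concentration after the oral dose. Oral bioavailability is the dose-normalized ratio AUC(po)/AUC, with the plasma concentration–time area taken from zero to infinity.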

[2] = (§2) Bioavailability as maximal plasma concentration in rats; type: ADME, organism-based; details: rat
Summary of the method: (§3)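 Rats (n = 4/group) were given an oral dose of 10 mg/kg in a propylene glycol / poly(ethylene glycol) 400 / water formulation. Cmax is the observed peak plasma concentration after the oral dose. F% is AUC(po)/AUC, with AUC taken from time zero to infinity and normalized for dose.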

[3] = Bioavailability in dog; type: ADME, organism-based, Canis lupus familiaris; details: in vivo; summary of the method: as §1
[4] = Bioavailability in rat; type: ADME, organism-based; details: in vivo; summary of the method: as §3
[5] = system: Human immunodeficiency virus 1; experiment: Inhibition of viral infection in HIV-1 (RF)-infected MT-2 cells with an oligonucleotide-based sandwich hybridization assay.; type: functional, MT2
Summary of the method: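 Uninfected MT-2 cells were preincubated for 30 min with serial dilutions of compound, then infected with HIV-1 RF and cultured for 3 days at 37 °C, 5% CO2. Lysates were assayed for viral RNA by microtiter oligonucleotide sandwich hybridization.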

[6] = biological target: Human immunodeficiency virus type 1 protease (Human immunodeficiency virus 1, UniProt Q72874); experiment: Inhibitory activity against HIV-1 protease
Summary of the method: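 HIV-1 protease Ki from cleavage of a fluorescent peptide substrate, products resolved by HPLC. Inhibitor was tested at four concentrations spanning 0.1–10 000 nM, the range chosen per inhibitor.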

[7] = as §2; type: ADME, organism-based; details: rat; summary of the method: as §3; remark: listed apart in the source
[8] = Human immunodeficiency virus 1, MT2

For `O=C1N(Cc2cccc(O)c2)[C@H](Cc2ccccc2)[C@H](O)[C@@H](O)[C@@H](Cc2ccccc2)N1Cc1cccc(O)c1`, the Cmax [1] was 2000 nM, the Cmax [2] was 810 nM and the bioavailability [3] was 16%. For the same molecule, the bioavailability [4] was 30%, the IC90 [5, 8] was 54 nM and the Ki [6] was 0.12 nM.
Molecule `O=C1N(Cc2ccc(CO)cc2)[C@H](Cc2ccccc2)[C@H](O)[C@@H](O)[C@@H](Cc2ccccc2)N1Cc1ccc(CO)cc1` [DMP-323] has a Cmax [1] of 2800 nM, a Cmax [2] of 780 nM and a bioavailability [3] of 37%. The bioavailability [4] was 27% and the IC90 [5] was 57 nM.
With `O=C1N(Cc2cccc(O)c2)[C@H](Cc2ccccc2)[C@H](O)[C@@H](O)[C@@H](Cc2ccccc2)N1Cc1ccc2ccccc2c1` the Cmax [1] was 2700 nM, the Cmax [2] was 960 nM and the Cmax [7] was 960 nM. The IC90 [5, 8] was 145 nM and the Ki [6] was 0.33 nM.
In the case of `O=C1N(CC2CC2)[C@H](Cc2ccccc2)[C@H](O)[C@@H](O)[C@@H](Cc2ccccc2)N1CC1CC1`, the Cmax [1] is reported as 9200 nM, the Cmax [2] is reported as 4300 nM and the bioavailability [3] is reported as 48%. For the same molecule, the bioavailability [4] was 100% and the IC90 [5, 8] was 1800 nM.
Work on `C=CCN1C(=O)N(CC=C)[C@H](Cc2ccccc2)[C@H](O)[C@@H](O)[C@H]1Cc1ccccc1` yielded a Cmax [2] of 2700 nM, a bioavailability [4] of 49% and an IC90 [5, 8] of 4700 nM. The Ki [6] was 5.2 nM.
Molecule `O=C1N(Cc2ccc(O)cc2)[C@H](Cc2ccccc2)[C@H](O)[C@@H](O)[C@@H](Cc2ccccc2)N1Cc1ccc(O)cc1` has a Cmax [2] of 390 nM, a bioavailability [4] of 22% and an IC90 [5, 8] of 32 nM. For the same molecule, the Ki [6] was 0.12 nM.

From ChEMBL document CHEMBL1129626, “Cyclic HIV protease inhibitors: synthesis, conformational analysis, P2/P2' structure-activity relationship, and molecular recognition of cyclic ureas” (J Med Chem, 1996)
